Measured values: paper PMC8295177 (Cancer discovery, 2021)

How the values were obtained:
[1] = test system: patients with advanced NSCLC refractory to standard therapies; experiment: Phase 1 dose-escalation study; format: in vivo
[2] = Plasma pharmacokinetics of mobocertinib in dose-escalation patients; format: in vivo, human; conditions: oral
Outline: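 Patients with NSCLC took oral capsules once daily in continuous 28-day cycles. Plasma was sampled at prespecified times after the first dose (Cycle 1, Day 1) and at steady state (Cycle 2, Day 1). Drug and active metabolites were quantified by validated LC-MS. Tmax, Cmax and AUC0–24 came from noncompartmental analysis. Effective half-life was derived from accumulation as a geometric mean.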

[3] = test system: patients treated with mobocertinib 160 mg daily; experiment: Safety and tolerability; format: in vivo, human
Outline: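 Safety pooled phase 1 and phase 2 patients who received at least one dose at an initial 160 mg daily, given orally in continuous 28-day cycles. Treatment-related TEAEs were tallied at any grade and at grade ≥3. The EGFRex20ins NSCLC subgroup came from dose escalation plus expansion cohort 1. Grade 3–4 toxicity led to withholding the drug, with up to two dose reductions allowed.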

[4] = 28 patients with EGFRex20ins mutations treated at 160 mg daily
[5] = 136 patients treated at 160 mg daily
[6] = all patients treated at 160 mg daily (n=136), number (%) of patients
[7] = patients with EGFRex20ins treated at 160 mg daily (n=28), number (%) of patients

C=CC(=O)Nc1cc(Nc2ncc(C(=O)OC(C)C)c(-c3cn(C)c4ccccc34)n2)c(OC)cc1N(C)CCN(C)C [mobocertinib]
recommended phase 2 dose (RP2D) ([1]; human, in vivo, po, 28 days): 160 mg daily | maximum tolerated dose (MTD) ([1]; oral, 28-day cycles, dose escalation 5-180 mg daily): 160 mg daily | half-life ([2]; human, plasma): 11 to 17 h | exposure (AUC0–24) dose dependence ([2]; dose range 5 mg to 180 mg daily): approximately dose-proportional | patients with AEs leading to discontinuation [3, 4]: 25% | patients with AEs requiring dose interruption [3, 4]: 57% | patients with AEs requiring dose reduction [3, 4]: 18% | patients who experienced a treatment-emergent adverse event (TEAE) [3, 5]: 99% | patients with TEAEs considered related to mobocertinib treatment [3, 5]: 96% | patients with TEAEs requiring discontinuation [3, 5]: 16% | patients with TEAEs requiring dose interruption [3, 5]: 54% | patients with TEAEs requiring dose reduction [3, 5]: 17% | patients with grade 3 or higher treatment-related TEAEs [3, 5]: 40% | patients with serious treatment-related TEAEs [3, 5]: 13% | serious treatment-related TEAE diarrhea, patients [3, 5]: 4% | serious treatment-related TEAE vomiting, patients [3, 5]: 4% | treatment-related diarrhea, any grade, patients [3, 5]: 83% | treatment-related diarrhea, grade ≥3, patients [3, 5]: 21% | treatment-related nausea, any grade, patients [3, 5]: 43% | treatment-related rash, any grade, patients [3, 5]: 33% | treatment-related vomiting, any grade, patients [3, 5]: 26% | diarrhea leading to discontinuation, patients ([3]; 136 patients treated at 160 mg daily (7/136)): 5% | Treatment-related TEAE Anemia, Any Grade [3, 6]: 19 (14) | Treatment-related TEAE Anemia, Grade ≥3 [3, 6]: 3 (2) | Treatment-related TEAE Decreased appetite, Any Grade [3, 6]: 29 (21) | Treatment-related TEAE Decreased appetite, Grade ≥3 [3, 6]: 1 (1) | Treatment-related TEAE Dermatitis acneiform, Any Grade [3, 6]: 19 (14) | Treatment-related TEAE Dermatitis acneiform, Grade ≥3 [3, 6]: 1 (1) | Treatment-related TEAE Diarrhea, Any Grade [3, 6]: 113 (83) | Treatment-related TEAE Diarrhea, Grade ≥3 [3, 6]: 28 (21) | Treatment-related TEAE Dry skin, Any Grade [3, 6]: 30 (22) | Treatment-related TEAE Dry skin, Grade ≥3 [3, 6]: 0 | Treatment-related TEAE Dyspepsia, Any Grade [3, 6]: 16 (12) | Treatment-related TEAE Dyspepsia, Grade ≥3 [3, 6]: 0 | Treatment-related TEAE Fatigue, Any Grade [3, 6]: 28 (21) | Treatment-related TEAE Fatigue, Grade ≥3 [3, 6]: 2 (1) | Treatment-related TEAE GERD, Any Grade [3, 6]: 17 (13) | Treatment-related TEAE GERD, Grade ≥3 [3, 6]: 0 | Treatment-related TEAE Increased lipase, Any Grade [3, 6]: 15 (11) | Treatment-related TEAE Increased lipase, Grade ≥3 [3, 6]: 7 (5) | Treatment-related TEAE Nausea, Any Grade [3, 6]: 58 (43) | Treatment-related TEAE Nausea, Grade ≥3 [3, 6]: 5 (4) | Treatment-related TEAE Paronychia, Any Grade [3, 6]: 22 (16) | Treatment-related TEAE Paronychia, Grade ≥3 [3, 6]: 0 | Treatment-related TEAE Pruritus, Any Grade [3, 6]: 14 (10) | Treatment-related TEAE Pruritus, Grade ≥3 [3, 6]: 0 | Treatment-related TEAE Rash maculo-papular, Any Grade [3, 6]: 22 (16) | Treatment-related TEAE Rash maculo-papular, Grade ≥3 [3, 6]: 1 (1) | Treatment-related TEAE Rash, Any Grade [3, 6]: 45 (33) | Treatment-related TEAE Rash, Grade ≥3 [3, 6]: 1 (1) | Treatment-related TEAE Stomatitis, Any Grade [3, 6]: 28 (21) | Treatment-related TEAE Stomatitis, Grade ≥3 [3, 6]: 5 (4) | Treatment-related TEAE Vomiting, Any Grade [3, 6]: 36 (26) | Treatment-related TEAE Vomiting, Grade ≥3 [3, 6]: 5 (4) | Treatment-related TEAE Anemia, Any Grade [3, 7]: 5 (18) | Treatment-related TEAE Anemia, Grade ≥3 [3, 7]: 0 | Treatment-related TEAE Decreased appetite, Any Grade [3, 7]: 11 (39) | Treatment-related TEAE Decreased appetite, Grade ≥3 [3, 7]: 0 | Treatment-related TEAE Dermatitis acneiform, Any Grade [3, 7]: 5 (18) | Treatment-related TEAE Dermatitis acneiform, Grade ≥3 [3, 7]: 0
